ChEMBL document CHEMBL2086286, “Synthesis, antitumor, cytotoxic and antioxidant evaluation of some new pyrazolotriazines attached to antipyrine moiety” (Eur J Med Chem, 2012)
≈ marks a conversion by molar mass, not a printed value. Where “and” joins values, the source holds several entries; their conditions need not be identical. Equal entries are not always repeated. Calls of active or inactive are those of the source. The calls are words filed in the database; no cut-off is given here.

How the values were obtained:
[1] = Cytotoxicity against mouse EAC after 2 hrs by trypan blue staining based hemocytometer analysis; format: functional, Ehrlich; conditions: for IC50: ehrlich
How it was run: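 Ehrlich ascites cells aspirated aseptically from the peritoneal cavity of a donor animal. Held in RPMI with 10% FBS at 37 °C, 5% CO2 for 2 h with compound at 25, 50 and 100 µg, final DMSO 0.1%. Dead cells counted by trypan blue staining on a hemocytometer; DMSO-only control viability exceeded 95%. 5-Fluorouracil as reference.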

[2] = system: WI-38; assay: Cytotoxicity against human WI38 cells after 96 hrs by MTT assay; format: functional, cell-based; conditions: WI-38, 96 h
[3] = system: HepG2; assay: Cytotoxicity against human HepG2 cells after 96 hrs by MTT assay; format: functional, cell-based; conditions: HepG2, 96 h
[4] = system: MCF7; assay: Cytotoxicity against human MCF7 cells after 96 hrs by MTT assay; format: functional, cell-based; conditions: MCF7, 96 h
[5] = system: Vero; assay: Cytotoxicity against African green monkey Vero cells after 96 hrs by MTT assay; format: cell-based; conditions: Chlorocebus sabaeus
[6] = Antioxidant activity assessed as ABTS free radical scavenging activity at 1 mg/mL by spectroscopic analysis; format: functional
How it was run: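 ABTS radical cation generated by reacting ABTS with MnO2 (25 mg/mL) in phosphate buffer pH 7, then centrifuged and filtered. Absorbance read at 734 nm before and after adding test sample (1 mg/mL in MeOH/buffer 1:1). % inhibition = [A(control) − A(test)]/A(control) × 100. Ascorbic acid (2 mM) as positive control; solvent blank without ABTS.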

[7] = system: Nucleic Acid; assay: Protective activity against bleomycin-iron complex-induced DNA damage at 0.1 mg/ml after 1 hr; format: nucleic-acid assay
How it was run: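 Final reaction mixture: DNA 0.2 mg/mL, bleomycin 0.05 mg/mL, FeCl3 0.025 mM, MgCl2 5 mM, KH2PO4/KOH pH 7.0 30 mM, and test sample 0.1 mg/mL (in MeOH) or ascorbic acid 0.24 mM. Incubated 1 h at 37 °C, stopped with EDTA. DNA damage measured by adding 1% TBA and 25% HCl, heating 15 min at 80 °C, then reading absorbance.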

Row | SMILES | ED25 [1] [µg] | ED100 [1] [µg] | IC50 [1] | IC50 [2] [µg/mL] | IC50 [3] [µg/mL] | IC50 [4] [µg/mL] | IC50 [5] [µg/mL] | inhibition [6] [%] | ED50 [1] [µg] | Activity [7]
1 | Cc1[nH]nc(-n2nc(C(=O)c3ccccc3)sc2=N)c1/N=N/c1c(C)n(C)n(-c2ccccc2)c1=O | 39.36 | 60.5 | 90.7 µg | 171 (≈ 343 µM) | 186 (≈ 373 µM) | 210 (≈ 420 µM) | 210 (≈ 421 µM) | 15.7 | – | –
2 | CCOC(=O)/C(C#N)=N/Nc1n[nH]c(C)c1/N=N/c1c(C)n(C)n(-c2ccccc2)c1=O | 22.53 | 68.7 | 94.9 µg and 49.8 µg | 169 (≈ 389 µM) | 153 (≈ 352 µM) | 150 (≈ 344 µM) | 179 (≈ 412 µM) | 21.6 | – | –
3 | CC1=NNC(=O)/C1=N/Nc1n[nH]c(C)c1/N=N/c1c(C)n(C)n(-c2ccccc2)c1=O | 26.63 | 63.3 | 93 µg and 45.5 µg | 300 (≈ 713 µM) | 202 (≈ 480 µM) | 393 (≈ 935 µM) | 214 (≈ 508 µM) | 16.1 | – | –
4 | Cc1nn2c(nnc3c(C)n[nH]c32)c1/N=N/c1c(C)n(C)n(-c2ccccc2)c1=O | 34.69 | 61 | 92.1 µg and 43 µg | 311 (≈ 772 µM) | 210 (≈ 521 µM) | 411 (≈ 1020 µM) | 276 (≈ 687 µM) | 16.1 | – | –
5 | Cc1[nH]nc(N/N=C(\C#N)c2nc3ccccc3s2)c1/N=N/c1c(C)n(C)n(-c2ccccc2)c1=O | 11.17 | 70.8 | 95 µg and 56.4 µg | 169 (≈ 341 µM) | 179 (≈ 360 µM) | 164 (≈ 330 µM) | 181 (≈ 364 µM) | 19.3 | – | –
6 | CC(=N)c1nnc2c(/N=N/c3c(C)n(C)n(-c4ccccc4)c3=O)c(C)nn2c1N | 14.38 | 70.1 | 95.5 µg and 55 µg | 175 (≈ 433 µM) | 139 (≈ 343 µM) | 152 (≈ 375 µM) | 164 (≈ 406 µM) | 24.4 | – | –
7 | CC(=N)/C(C#N)=N\Nc1n[nH]c(C)c1/N=N/c1c(C)n(C)n(-c2ccccc2)c1=O | 1.3 | 80 | 97.5 µg and 60.1 µg | 70.2 (≈ 174 µM) | 70.8 (≈ 175 µM) | 69 (≈ 171 µM) | 735 (≈ 1820 µM) | 28.6 | – | –
8 | Cc1nn2c(nnc3c(N)c(C#N)c(N)nc32)c1/N=N/c1c(C)n(C)n(-c2ccccc2)c1=O | 62.53 | 40.6 | – | 303 (≈ 667 µM) | 203 (≈ 448 µM) | 419 (≈ 922 µM) | 220 (≈ 485 µM) | 8.28 | – | –
9 | CC(=O)C(=NNc1n[nH]c(C)c1/N=N/c1c(C)n(C)n(-c2ccccc2)c1=O)C(C)=O | 15.59 | 70 | 95 µg and 54.1 µg | 189 (≈ 446 µM) | 174 (≈ 412 µM) | 214 (≈ 507 µM) | 199 (≈ 472 µM) | 25.8 | – | –
10 | O=C1O[C@H]([C@@H](O)CO)C(O)=C1O | – | – | – | – | – | – | – | 92.3 | – | –
11 | Cc1[nH]nc(N/N=C(/C#N)C(N)=C(C#N)C#N)c1/N=N/c1c(C)n(C)n(-c2ccccc2)c1=O | 64.48 | 38 | – | 176 (≈ 387 µM) | 148 (≈ 325 µM) | 192 (≈ 422 µM) | 212 (≈ 467 µM) | 9.86 | – | –
12 | O=c1[nH]cc(F)c(=O)[nH]1 [FLUOROURACIL] | 32.26 | 68 | 97.3 µg | 4 (≈ 30.8 µM) | 9.1 (≈ 70 µM) | 2.5 (≈ 19.2 µM) | 6.4 (≈ 49.2 µM) | – | 38.6 | –
13 | CC(=N)/C(C#N)=N\Nc1c(C)n(C)n(-c2ccccc2)c1=O | 0.46 | 97.2 | 100 µg | 13.8 (≈ 46.6 µM) | 8.3 (≈ 28 µM) | 15.1 (≈ 51 µM) | 10 (≈ 33.7 µM) | 80.9 | – | Active
14 | CC(=O)c1nnc2c(/N=N/c3c(C)n(C)n(-c4ccccc4)c3=O)c(C)nn2c1C | 11.01 | 73.9 | 96.7 µg and 55.5 µg | 40.3 (≈ 99.6 µM) | 39.3 (≈ 97.2 µM) | 30.6 (≈ 75.7 µM) | 33.1 (≈ 81.8 µM) | 27.5 | – | –
15 | Cc1[nH]nc(NN=C2C(=O)CCCC2=O)c1/N=N/c1c(C)n(C)n(-c2ccccc2)c1=O | 0.88 | 80 | 98.8 µg and 63.3 µg | 19.8 (≈ 45.6 µM) | 16.2 (≈ 37.3 µM) | 29.9 (≈ 68.8 µM) | 24.8 (≈ 57.1 µM) | 40 | – | Active
16 | Cc1nn2c(N)c(-c3nc4ccccc4s3)nnc2c1/N=N/c1c(C)n(C)n(-c2ccccc2)c1=O | 26.63 | 64 | 93.8 µg and 49 µg | 199 (≈ 400 µM) | 225 (≈ 454 µM) | 186 (≈ 374 µM) | 244 (≈ 491 µM) | 17.2 | – | –
17 | Cc1[nH]nc(N)c1/N=N/c1c(C)n(C)n(-c2ccccc2)c1=O | 1.71 | 79.3 | 97 µg and 58 µg | 73.1 (≈ 235 µM) | 79.1 (≈ 254 µM) | 84.7 (≈ 272 µM) | 80.3 (≈ 258 µM) | 28.4 | – | –
18 | Cc1nn2c(N)c(C#N)nnc2c1/N=N/c1c(C)n(C)n(-c2ccccc2)c1=O | 34.26 | 62 | 91.9 µg and 42.8 µg | 377 (≈ 971 µM) | 254 (≈ 654 µM) | 452 (≈ 1160 µM) | 301 (≈ 775 µM) | 15.9 | – | –
19 | Cc1nn2c3c(nnc2c1/N=N/c1c(C)n(C)n(-c2ccccc2)c1=O)C(=O)CCC3 | 0.67 | 91.4 | 99 µg and 80.2 µg | 53 (≈ 127 µM) | 55.3 (≈ 133 µM) | 68.2 (≈ 164 µM) | 61.1 (≈ 147 µM) | 52.5 | – | Active
20 | CCOC(=O)c1nnc2c(/N=N/c3c(C)n(C)n(-c4ccccc4)c3=O)c(C)nn2c1N | 28.02 | 65.3 | 94 µg and 47 µg | 367 (≈ 843 µM) | 268 (≈ 616 µM) | 420 (≈ 965 µM) | 284 (≈ 653 µM) | 17.6 | – | –
21 | Cc1[nH]nc(NN=C(C#N)C#N)c1/N=N/c1c(C)n(C)n(-c2ccccc2)c1=O | 27.85 | 64 | 94.3 µg | 197 (≈ 508 µM) | 183 (≈ 470 µM) | 221 (≈ 570 µM) | 209 (≈ 537 µM) | 17.2 | – | –
22 | Cc1[nH]nc(N/N=C(\SC#N)C(=O)c2ccccc2)c1/N=N/c1c(C)n(C)n(-c2ccccc2)c1=O | 26.92 | 65.2 | 94.3 µg and 48.1 µg | 92.8 (≈ 186 µM) | 95.3 (≈ 191 µM) | 101 (≈ 202 µM) | 96.8 (≈ 194 µM) | 17.6 | – | Active
